Calls of active or inactive are those of the source. The rule behind the calls is not given here.
Columns and labels:
Staphylococcus aureus [1] = experiment: Antibacterial activity against Staphylococcus aureus RN4220 ATCC 35556 at 0.5 times MIC99 after 24 hrs by checkerboard assay in presence of kanamycin; type: functional
Procedure, shortened: (§1)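 Checkerboard assay: compound serially diluted along one axis of a 96-well plate and antibiotic along the other, in LB. Each well inoculated with 2 × 10⁴ CFU and incubated 24 h at 37 °C. ΣFIC = FIC A + FIC B, where each FIC is the combination MIC99 divided by the MIC99 of that drug alone.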

Staphylococcus aureus [2] = experiment: Antibacterial activity against methicillin-resistant Staphylococcus aureus clinical isolate 20225B SPA type 15 after 24 hrs by microbroth dilution method; type: functional
Procedure, shortened: (§2)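 MRSA isolates from ICU surfaces, stored at −80 °C and grown in Mueller-Hinton broth. Overnight cultures diluted and added to serially diluted compound at ~10⁵ CFU/mL, broth microdilution. Plates incubated 24 h at 37 °C, growth read as absorbance at 620 nm. MIC99 taken as the lowest concentration giving complete growth inhibition.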

Caenorhabditis elegans [3] = experiment: Toxicity in adult L4/juvenile L1 stages of Caenorhabditis elegans N2 assessed as effect on egg production at 64 ug/ml incubated for 96 hrs measured every 12 hrs; type: organism-based; conditions: in vivo
Procedure, shortened: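 C. elegans N2 maintained on NGM agar at 22 °C. Compound mixed into molten NGM agar at 64 μg/mL. L4 adults, L1 juveniles and synchronized eggs transferred onto test plates and kept 96 h at 22 °C. Checked every 12 h for death, development and egg production. Gentamicin and […] as controls.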

Pseudomonas aeruginosa [4] = experiment: Antibacterial activity against Pseudomonas aeruginosa PAO1 ATCC 47085 in exponential-phase assessed as cytoplasmic membrane depolarization at 1 to 4 times MIC99 by fluorescent probe DiSC3-5 based fluorophotometric analysis; type: functional, organism-based
Procedure, shortened: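 Log-phase cells (OD600 ~0.7) washed and resuspended to OD600 0.05 in 5 mM HEPES pH 7.2 with 5 mM glucose and 100 mM KCl. Loaded with 0.4 μM DiSC3-5 in the dark until fluorescence fell stably by about 90%. Compound added at 4× or 1× MIC99 and fluorescence recorded continuously at 25 °C (ex 622/em 670 nm). 2,4-Dinitrophenol as positive control. Three independent experiments.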

[5] = Selectivity index, ratio of CC50 for human A549 cells to MIC99 for methicillin-resistant Staphylococcus aureus clinical isolate
Pseudomonas aeruginosa [6] = experiment: Antibacterial activity against Pseudomonas aeruginosa PAO1 ATCC 47085 in early exponential-phase assessed as membrane damage at 2 times MIC99 after 15 mins by transmission electron microscopy; type: functional, organism-based
Procedure, shortened: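 Cells grown in LB to early exponential phase (OD600 ~0.4). Exposed to 2× MIC99 for 15–60 min, washed twice in phosphate buffer, fixed in 2.5% glutaraldehyde, then imaged by transmission electron microscopy.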

Staphylococcus aureus [7] = experiment: Bactericidal activity against Staphylococcus aureus RN4220 ATCC 35556 in exponential-phase assessed as reduction in bacterial burden at 4 times MIC99 after 2 to 6 hrs by time-kill assay; type: functional, organism-based
Procedure, shortened: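 Overnight cultures washed and resuspended in PBS, then diluted 100-fold into LB (exponential-phase model) or into 1% PBS (stationary-phase model). Test agent added at 4× MIC99. Incubated at 37 °C with shaking at 200 rpm. CFU counted on LB agar at 0, 2, 4 and 6 h.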

Staphylococcus aureus [8] = experiment: Antibacterial activity against methicillin-resistant Staphylococcus aureus clinical isolate 10076B SPA type 2 after 24 hrs by microbroth dilution method; type: functional; procedure, shortened: as §2
Escherichia coli = experiment: Antibacterial activity against Escherichia coli ANS1 incubated overnight by microbroth dilution method; type: functional
Procedure, shortened: (§3)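 Bacteria grown in LB medium. CLSI microbroth dilution in 96-well plates, overnight at 37 °C without shaking. MIC99 taken as the lowest concentration giving complete growth inhibition. Three independent determinations, reported as mean ± SD.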

Staphylococcus aureus [9] = experiment: Antibacterial activity against methicillin-resistant Staphylococcus aureus clinical isolate 20467BA SPA type 59 after 24 hrs by microbroth dilution method; type: functional; procedure, shortened: as §2
[10] = Toxicity in adult L4/juvenile L1 stages of Caenorhabditis elegans N2 assessed as survival at 64 ug/ml incubated for 96 hrs measured every 12 hrs; type: organism-based; conditions: in vivo
Procedure, shortened: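 C. elegans N2 kept on NGM agar at 22 °C. Compound mixed into molten NGM agar at 64 μg/mL. L4 adults, L1 juveniles and synchronized eggs transferred onto test plates and held at 22 °C for 96 h. Death, development and egg production checked every 12 h.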

Pseudomonas aeruginosa [11] = experiment: Bactericidal activity against Pseudomonas aeruginosa PAO1 ATCC 47085 assessed as reduction in bacterial burden at 0.5 times MIC99 after 3 to 24 hrs by time kill assay in presence of 0.5 times MIC99 of kanamycin relative to control; type: functional, organism-based
Procedure, shortened: (§4)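 Combination time-kill in LB at 1 × 10⁶ CFU/mL starting inoculum. Arms were compound or kanamycin alone at 1× and 0.5× MIC99, and the two combined at 0.5× MIC99 each. Incubated at 37 °C with shaking at 300 rpm. Viable counts taken by dilution and plating on LB agar at 0, 3, 6 and 24 h.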

[12] = Selectivity index, ratio of CC50 for HEK293T/17 cells to MIC99 for Staphylococcus aureus RN4220 ATCC 35556; type: toxicity, cell-based; conditions: human, read-out: Selectivity Index
Procedure, shortened: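 CC50: HEK293T/17 or A549 cells seeded at 10⁴ per well in DMEM with 10% FBS at 37 °C, 5% CO2. After 24 h, wells PBS-washed and serially diluted compound applied for 48 h, with viability read by MTS and CC50 taken by nonlinear regression. MIC99 by CLSI broth microdilution, overnight at 37 °C without shaking, from three independent tests. SI = CC50/MIC99.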

Staphylococcus aureus [13] = experiment: Antibacterial activity against Staphylococcus aureus RN4220 ATCC 35556 incubated overnight by microbroth dilution method; type: functional; procedure, shortened: as §3
Pseudomonas aeruginosa [14] = experiment: Antibacterial activity against Pseudomonas aeruginosa PAO1 ATCC 47085 assessed as increase in outer membrane permeability at 1 to 4 times MIC99 by fluorescent probe 1-N-phenylnaphthylamine based fluorescence assay; type: functional, organism-based
Procedure, shortened: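 PAO1 cells harvested at OD600 ~0.5, washed, and resuspended in 5 mM HEPES pH 7.2 with 10 μM NPN (final) and 10 mM sodium azide (final). Held 30 min at room temperature in the dark. Compound added at 4× or 1× MIC99 and NPN fluorescence recorded continuously (ex 350/em 420 nm). Gentamicin at 4× MIC99 as positive control. Three independent experiments.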

Staphylococcus aureus [15] = experiment: Antibacterial activity against Staphylococcus aureus RN4220 ATCC 35556 at 0.5 times MIC99 after 24 hrs by checkerboard assay in presence of ampicillin; type: functional; procedure, shortened: as §1
Staphylococcus aureus [16] = experiment: Bactericidal activity against Staphylococcus aureus RN4220 ATCC 35556 assessed as reduction in bacterial burden at 0.5 times MIC99 after 3 to 24 hrs by time kill assay in presence of 0.5 times MIC99 of kanamycin relative to control; type: functional; procedure, shortened: as §4
Caenorhabditis elegans [17] = experiment: Toxicity in adult L4/juvenile L1 stages of Caenorhabditis elegans N2 assessed as deleterious effect on genotype at 64 ug/ml incubated for 96 hrs measured every 12 hrs; type: organism-based; conditions: in vivo

SMILES: Cl.Cl.S=C(NCCCNCCCCCNCCCNC(=S)NCC(c1ccccc1)c1ccccc1)NCC(c1ccccc1)c1ccccc1
- fractional inhibitory concentration index (FICI) (Staphylococcus aureus [1]): 0.25
- MIC99 (Staphylococcus aureus [2]): 1 µg/mL
- Activity (Caenorhabditis elegans [3]): Non-toxic
- Activity (Pseudomonas aeruginosa [4]): Active
- Selectivity Index [5]: 64
- Activity (Pseudomonas aeruginosa [6]): Active
- Activity (Staphylococcus aureus [7]): Active
- MIC99 (Staphylococcus aureus [8]): 1 µg/mL
- MIC99 (Escherichia coli): 2 µg/mL
- MIC99 (Staphylococcus aureus [9]): 1 µg/mL
- survival at 96 h, 64 ug/ml [10]: 100%
- Activity (Pseudomonas aeruginosa [11]): Active
- selectivity ratio [12]: 16
- MIC99 (Staphylococcus aureus [13]): 2 µg/mL
- Activity (Pseudomonas aeruginosa [14]): Active
- fractional inhibitory concentration index (FICI) (Staphylococcus aureus [15]): 0.75
- Activity (Staphylococcus aureus [16]): >2 deltalog10CFU/ml
- Activity (Caenorhabditis elegans [17]): Non-toxic
